Experimental data from ChEMBL document CHEMBL4513216, “Probing the Open Global Health Chemical Diversity Library for Multistage-Active Starting Points for Next-Generation Antimalarials” (ACS Infect Dis, 2020).

Experiment: Toxicity liver stage against HepG2, at 10uM
Format: cell-based
Parameters: test concentration 10 uM, cell line HepG2-A16-CD81EGFP
Conditions: human, HepG2-A16-CD81EGFP cells; read-out: INHIBITION
Method in brief: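 Uninfected HepG2-A16-CD81EGFP cells, 3 × 10^3 per well, 1536-well, plated on prespotted compound at 10 μM final, parasite-free screening media added to match infected plates; puromycin 10 μM positive, DMSO 0.5% negative; run in parallel with 48 h PbLuc assay at 37 °C, 5% CO2; viability by CellTiter-Glo luminescence, normalized to controls.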

Structure (SMILES)	cytotoxicity at 10 µM [%]
Cc1cccnc1NC(=O)C1CCCN1Cc1ccccc1 (stereo not given)	10.2
O=C(O)c1csc(S(=O)(=O)N2CCCc3ccc(F)cc32)c1	16.6
CS(=O)(=O)c1ccc(OCCNCc2ccc(F)cc2F)cc1	-8.25
O=C(Nc1ccccc1)N1CC(C(=O)N2CCCC2)C2(CCOCC2)C1 (stereo not given)	-82.4
Cc1ccc(S(=O)(=O)N2CCC3(CC(C(=O)NCC(C)C)=NO3)C2)cc1 (stereo not given)	-0.819
Cn1cc(-c2cnc(N3CCOCC3)nc2)cc1C(=O)N1CCOCC1	9.8
COc1ccccc1OCCCn1c(C)c(C)oc1=O	0.129
O=C(c1ccc(Cl)cc1)N1CCC2(CC1)C(=O)Nc1ccccc12	-145
CCc1cc(NC2CCOCC2)n2nc(C)c(C)c2n1	0.551
CCc1nc(C)c(-c2nccn2CC2CCCCO2)[nH]1 (stereo not given)	3.98
CCNc1ccnc(NC2CCN(CC(N)=O)CC2)n1	-15.7
Cn1ncnc1-c1ccnc(NCc2ccccn2)n1	-2.46
CCC[C@H]1CN(S(C)(=O)=O)C[C@@H]1NC(=O)CCCn1ccnc1	4.47
Cc1cc(=O)c2ccccc2n1CC1CCCN(C)C1 (stereo not given)	-5.82
Cc1cc(CN2CCC(CNC(=O)c3ccc(C#N)cc3)C2)[nH]n1 (stereo not given)	-138
COc1cc(-c2nc(C3CC3)nn2-c2ccnc(C)c2)nc(OC)n1	2.64
CCC[C@@H]1CN(Cc2c[nH]c(CC3CCCC3)n2)C[C@H]1C(=O)O	4.86
CCCc1cc(C(=O)N(Cc2cccnc2)C2CCCCC2)[nH]n1	-11.2
Cc1csc2c(N3CCNC(C(=O)N4CCCC4)C3)ncnc12 (stereo not given)	-5.6
O=C(CC(F)(F)F)N1CCc2[nH]nc(-c3ccc4c(c3)OCO4)c2C1	-149
O=C(CC[C@@H]1CCCN2CCCC[C@H]12)N1CCC(c2nnc[nH]2)CC1	2.61
CC(=O)N1CCCCC1c1ncnn1-c1ccc2nc(C)sc2c1 (stereo not given)	-12
CN(CCc1cn[nH]c1)C(=O)C1CC(=O)N(Cc2cccnc2)C1 (stereo not given)	-0.812
Cc1ccc2cc(C3(O)CCN(C(=O)CN4CCCC4)CC3)ccc2n1	2.57
COc1ccc(C2CC(=O)Nc3c2cnn3C2CCCC2)cc1 (stereo not given)	-9.41
CCCn1ncc2c(C(=O)Nc3cnn(CC)c3C)cc(C3CC3)nc21	-0.842
CN(Cc1ccsc1)C(=O)c1cc2c([nH]c1=O)CCC2	-12.4
COC1CCN(C(=O)CCn2cccn2)CC1	-13.4

Structure (SMILES)	cytotoxicity at 10 µM [%]
Cc1nc(C)n(CC2CCCN2CCCc2nc3ccccc3o2)n1 (stereo not given)	-8.58
Cn1cnc(S(=O)(=O)NCCCN2CCCC2)c1Cl	-11.6
Cc1cc(C2CCCN2Cc2cc(=O)n(C)c(=O)n2C)no1 (stereo not given)	-20.6
Cc1csc(N2CCN(C(=O)C3(C#N)CCCC3)CC2)n1	-12.6
CCNC(=O)NC(=O)CNc1cc(C#N)ccc1OCC	-19.7
CN(Cc1ccc(O)cc1)C(=O)NCc1nnc2n1CCCCC2	-11.1
COc1ccc(-c2nc(CN3CCc4cnc(C)nc4C3)no2)cc1	-7.1
CCn1cnnc1CNC(=O)NC(c1cccs1)C1CCCC1 (stereo not given)	-11.2
O=C(NCCCn1nc2ccccn2c1=O)NCc1ccccc1	-16.1
COc1ccc(OCCC(=O)N2CCCC2Cn2cccn2)cc1 (stereo not given)	-39
CCc1csc(C2CCCN(C(=O)c3ccc4[nH]nnc4c3)C2)n1 (stereo not given)	-17.1
CN(Cc1ccco1)C(=O)CN1CCCC1Cn1cccn1 (stereo not given)	1.55
CCn1cnnc1CNC(=O)c1cc(Cl)ccc1OC	5.87
O=C(Nc1cccnc1)[C@@H]1COC[C@H]2CN(C3CCCC3)C[C@H]21	5.74
CCN1C[C@H]2[C@@H](C1)N(C(=O)Cc1ccsc1)CC[C@H]2OC	6.8
O=C(C1=CCCC1)N1CCC[C@]2(C[C@@H](OCc3ccncc3)CO2)C1	-6.5
CCN1CCN(C)C(=O)C12CCN(Cc1ccsc1)CC2	1.14
c1ncn(Cc2cn3c(n2)CN(CC2CCCCC2)CC3)n1	-123
O=C(c1cocn1)N1CC[C@H]2OCC[C@@]2(COc2ncccc2F)C1	-127
c1cc(CN2Cc3nccn3CC(Cn3cncn3)C2)ccn1 (stereo not given)	-134
CN(C)C(=O)COC[C@]12COC[C@H]1CN(Cc1ccccc1)C2	-5.78
CN(C)C(=O)N1C[C@H]2CCC[C@@]2(COc2ccccn2)C1	3.24
CN1[C@@H](C(=O)NCC2CC2)C[C@@H]2CN(Cc3ccsc3)C[C@@H]21	-4.04
Cc1occc1C(=O)N1CCC[C@]2(C[C@@H](OCc3ccncc3)CO2)C1	-6.25
CSc1ncc(C(=O)N2C[C@@H]3CC[C@H]2CN(S(=O)(=O)N(C)C)C3)cn1	0.0773
CC(=O)N1C[C@H]2CC[C@@H](C1)N(S(=O)(=O)c1ccc(F)cc1Cl)C2	-0.756
CC(C)CS(=O)(=O)N1C[C@@H]2C[C@H](C(=O)Nc3cccnc3)[C@H](C1)O2	-1.55
